{"data": "Assay results gathered from unrelated publications", "target": "LIM domain kinase 1 (LIMK1, Homo sapiens, UniProt P53667)", "note": "Protocols differ between the studies behind these lines."}
{"Structure (SMILES)": "CS(=O)(=O)N1CCCC(NC(=O)[C@H](CCC2CCCCC2)NC(=O)c2ccc(CNC(=O)c3cnc4ccccn34)cc2)C1 (some centres unmarked)", "effect on": "cell-free assay", "technique": "competition with immobilised ligand", "concentration": "0.1 µM", "remaining binding [%]": 75}
{"Structure (SMILES)": "N[C@H]1CCN(c2nccc(-c3cnn4ncccc34)n2)C1", "effect on": "binding", "concentration": "1 µM", "remaining binding [%]": 81}
{"Structure (SMILES)": "FC(F)(F)Oc1cccc(-c2cnc3ccc(-c4ccncc4)nn23)c1", "effect on": "cell-free assay", "technique": "competition with immobilised ligand", "concentration": "5 µM", "remaining binding [%]": 81}
{"Structure (SMILES)": "N#CC1(c2ccccn2)CCN(Cc2cc(C(=O)N3CCCC3)c(=O)n3ccccc23)CC1", "effect on": "cell-free assay", "technique": "competition with immobilised ligand", "concentration": "1 µM", "remaining binding [%]": 98}
{"Structure (SMILES)": "CCN1CCN(Cc2ccc(C(=O)Nc3ccc(C)c(Oc4ccc5c(c4)CC(=O)N5)c3)cc2C(F)(F)F)CC1", "effect on": "binding", "technique": "competition with immobilised ligand", "concentration": "1 µM", "remaining binding [%]": 100}
{"Structure (SMILES)": "O=C(NCCCN1CCOCC1)c1ccc(Nc2nccc(-c3cc4ccccc4s3)n2)cc1", "effect on": "binding", "technique": "competition with immobilised ligand", "concentration": "1 µM", "remaining binding [%]": 53}
{"Structure (SMILES)": "CN(CCCC(F)(F)F)c1nccc(-c2cnn3ncccc23)n1", "effect on": "binding", "concentration": "1 µM", "remaining binding [%]": 86}
{"Structure (SMILES)": "COc1ncc2cc3ccccc3nc2c1C#N", "effect on": "cell-free assay", "technique": "competition with immobilised ligand", "concentration": "5 µM", "remaining binding [%]": 98}
{"Structure (SMILES)": "COc1ccnn2ncc(-c3ccnc(N(C)C)n3)c12", "effect on": "binding", "concentration": "1 µM", "remaining binding [%]": 100}
{"Structure (SMILES)": "O=C(c1ccc(Nc2ncc(Cl)c(-c3cc4ccccc4s3)n2)cc1)N1CCC(N2CCCC2)CC1", "effect on": "binding", "technique": "competition with immobilised ligand", "concentration": "1 µM", "remaining binding [%]": 53}
{"Structure (SMILES)": "CC1CCCN1c1nccc(-c2cnn3ncccc23)n1 (centres unmarked)", "effect on": "binding", "concentration": "1 µM", "remaining binding [%]": 100}
{"Structure (SMILES)": "CNCc1ccccc1-c1csc([C@@H](C)Nc2nc(C)nc3cc(OC)c(OC)cc23)c1", "effect on": "cell-free assay", "technique": "competition with immobilised ligand", "concentration": "1 µM", "remaining binding [%]": 99}
{"Structure (SMILES)": "COc1cnc(Nc2cccc(S(N)(=O)=O)c2)nc1N1CCN(c2ccccc2)C(=O)C1", "effect on": "binding", "technique": "competition with immobilised ligand", "concentration": "1 µM", "remaining binding [%]": 100}
{"Structure (SMILES)": "Cc1cnc(Nc2ccc(C(=O)N3CCC(N4CCCC4)CC3)cc2)nc1-c1cc2ccccc2s1", "effect on": "binding", "technique": "competition with immobilised ligand", "concentration": "1 µM", "remaining binding [%]": 55}
{"Structure (SMILES)": "COCCOc1nc(-c2ccc(Cl)nc2)nc2c1CN(C(=O)c1ncn3ccccc13)CC2", "effect on": "cell-free assay", "technique": "competition with immobilised ligand", "concentration": "0.1 µM", "remaining binding [%]": 100}
{"Structure (SMILES)": "O=C(Nc1c[nH]nc1C(=O)NC1CCNCC1)c1cc(F)cc(F)c1", "effect on": "binding", "technique": "competition with immobilised ligand", "concentration": "1 µM", "remaining binding [%]": 97}
{"Structure (SMILES)": "Cc1cc(NC(=O)c2cccc(S(F)(F)(F)(F)F)c2)cc(-n2ccn3nc(-c4cccnc4)cc23)c1", "effect on": "cell-free assay", "technique": "competition with immobilised ligand", "concentration": "1 µM", "remaining binding [%]": 100}
{"Structure (SMILES)": "Nc1ncc2c(n1)-c1c([nH]c3ccc(C#CC4CC4)cc13)CCCC2", "effect on": "binding", "technique": "competition with immobilised ligand", "concentration": "1 µM", "remaining binding [%]": 96}
{"Structure (SMILES)": "CCC(=O)N[C@H]1CC[C@@H](C(=O)N(C)c2ccc(-c3nc4ccccc4o3)cc2)C1", "effect on": "cell-free assay", "technique": "competition with immobilised ligand", "concentration": "1 µM", "remaining binding [%]": 86}
{"Structure (SMILES)": "C[C@H]1CCN(c2nccc(-c3cnn4ncccc34)n2)C1", "effect on": "binding", "concentration": "1 µM", "remaining binding [%]": 91}
